NPY Y1 blocker: antagonists of human neuropeptide Y receptor Y1; P25929; HEK293-CNG Y1 cells, membrane potential fluorescence; NPY at EC95, then isoproterenol; inhibition, % at 3.6 µM; actives 1% (n = 200,000);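 active means inhibition above the campaign mean inhibition of all tested compounds plus 3 SD, cut at about 20% in these data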;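 further: 0% = DMSO wells given NPY plus isoproterenol and 100% = isoproterenol alone without NPY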
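material = HEK293 cells with Y1 receptor plus CNG channel | also added = NPY 25 nM then isoproterenol 1 µM plus Ro 20-1724 25 µM | schedule = dye 3 h, compound 60 min room temperature, stimulation 45 min | measured by = membrane potential fluorescence | benchmarks = high control isoproterenol alone, low control NPY with isoproterenol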
NPY-Y2 PAM-ag: potentiators or agonists of human neuropeptide Y receptor Y2 | P49146 | cells expressing NPY-Y2, potentiator/agonist read-out | activation, % at 3.6 µM | actives 0.45% (n = 220,000); in the data active means activation above about 27%;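 further: cells stimulated with NPY near EC25 plus isoproterenol at EC100; 0% = vehicle plus submaximal agonist and 100% = vehicle plus saturating agonist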
Target sequence (P49146 whole entry, looked up): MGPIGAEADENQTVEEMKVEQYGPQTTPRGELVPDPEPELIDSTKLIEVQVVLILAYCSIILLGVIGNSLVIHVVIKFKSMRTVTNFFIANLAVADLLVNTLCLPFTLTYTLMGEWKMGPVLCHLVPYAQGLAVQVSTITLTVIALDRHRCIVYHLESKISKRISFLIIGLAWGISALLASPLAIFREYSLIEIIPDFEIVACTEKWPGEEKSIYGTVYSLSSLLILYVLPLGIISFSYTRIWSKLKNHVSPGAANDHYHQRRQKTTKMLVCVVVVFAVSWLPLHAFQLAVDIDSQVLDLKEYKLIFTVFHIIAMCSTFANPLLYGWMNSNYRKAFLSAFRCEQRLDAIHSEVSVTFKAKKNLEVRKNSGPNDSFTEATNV
NPY1 pot ag: potentiates or activates human NPY-Y1 receptor. actives 0.37% (n = 220,000). P25929. activation, % at 3.6 µM. NPY-Y1 expressing cells, potentiator/agonist activation; in the data active means activation above about 33%, passing the limit was not always enough;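 further: cells stimulated with NPY at EC10 then isoproterenol at EC100; 0% = low agonist plus stimulus and 100% = saturating agonist plus stimulus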
S1P4 antag: antagonists of human S1P4 receptor. S1P4-expressing cells, antagonist mode, reporter read-out. O95977. inhibition, % at 4.98 µM. actives 0.26% (n = 220,000); in the data active means inhibition above about 29%;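 further: 0% = wells stimulated with agonist and 100% = vehicle wells without agonist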
S1P4 agonist: activates the human S1P4 receptor; O95977; S1P4-expressing cell line, agonist reporter assay; activation, % at 4.98 µM; actives 0.35% (n = 220,000); AID 1509; in the data active means activation above about 11%;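 further: 0% = DMSO vehicle and 100% = reference agonist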
NPY-Y2 antag: antagonists of human neuropeptide Y receptor Y2. NPY-Y2 expressing cells, antagonist mode. inhibition, % at 2.7 µM. actives 0.99% (n = 140,000). AID 793; in the data active means inhibition above about 17%;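 further: 0% = vehicle with agonist challenge and 100% = reference antagonist with challenge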
Starred values were filed as active, the others as inactive; . = no result shown. Rows were chosen to be rich in hits. Some 2.4% of all compounds tested hit in one or more screens of this group.

SMILES	NPY Y1 blocker	NPY-Y2 PAM-ag	NPY1 pot ag	S1P4 antag	S1P4 agonist	NPY-Y2 antag
Cc1ccc2[nH]c(=O)c(-c3nc4cc(C)ccn4c3NCc3ccco3)cc2c1	-2	33*	31	-25	-1	7
O=C(C1CCN(Cc2ccc(F)cc2)CC1)N(CCc1ccccc1)Cc1ccccc1	21*	-9	-29	-13	1	24*
C(=N\Nc1nc2ccccc2[nH]1)/c1c[nH]c2ccccc12	-6	34*	44*	-26	3	0
Cc1ccc(S(=O)(=O)Nc2cc(C(=O)Nc3cc(C)cc(C)c3)ccc2Cl)cc1	-5	-10	-21	-2	-3	2
Cc1cc(C)c(NC(=O)COC(=O)/C=C/c2cccs2)c(C)c1	6	3	-15	-4	1	2
CCCCC(C)(O)C/C=C/[C@H]1[C@H](O)CC(=O)[C@@H]1CCCCCCC(=O)OC (some centres not stated)	106*	-6	-95	-21	2	93*
COc1ccc(N2CCN(c3nc(Cl)nc(Nc4ccc(F)cc4)n3)CC2)cc1	-1	13	9	-16	1	-2
COc1ccc(NC(=O)C(=O)N/N=C/c2cc(C)n(-c3cccc(Cl)c3Cl)c2C)c(OC)c1	7	-2	-3	8	-4	2
O=c1[nH]nc(Cc2ccc(Cl)cc2Cl)c2ccccc12	8	12	5	0	2	9
CN1CCN(c2ccccc2NC(=O)Cc2ccc(Cl)cc2)CC1	23*	-13	-7	0	2	24*
CC1(C)C(=O)OC(C(=O)c2ccccc2)C2(CCCCC2)C1=O (configuration not stated)	-1	14	-40	-8	2	-1
COc1ccccc1OCC(O)Cn1c(=N)n(Cc2ccccc2)c2ccccc21 (configuration not stated)	27*	-26	-55	8	0	39*
CC1(C)CC2=C(CO1)C(=S)NC(c1ccccc1)N2CC1CCCO1 (configuration not stated)	.	4	4	8	0	.
O=C(CSc1nnc(CNC(=O)C23CC4CC(CC(C4)C2)C3)n1-c1ccccc1)Nc1ccccc1	-2	11	3	-18	1	0
CC(=O)OCCNc1cc(N2CCN(C)CC2)c2noc3c2c1C(=O)c1ccccc1-3	-6	33*	49*	4	-1	-5
CCOc1cc(/C=C/C(=O)c2ccc(C)cc2)ccc1OCC(=O)N(C)C	-1	-6	1	15	1	-2
Cc1cccc(C)c1NC(=O)CN(C)CC(=O)Nc1ccccc1Oc1ccccc1	21*	2	-2	-23	2	.
N=c1c2c(-c3ccccc3)c(-c3ccccc3)n(Cc3ccccc3)c2ncn1CCCn1ccnc1	92*	17	-40	-5	2	49*
COc1ccc(S(=O)(=O)Nc2ccc(Cl)cn2)c(C)c1C	-9	37*	59*	-25	-2	-13
C=C1CC(C)OC(c2ccccc2OCC(O)CN2CCCCC2)C1 (configuration not stated)	-10	70*	75*	2	0	3
C=CCNC(=O)c1onc(CSc2cccc3ccccc23)c1C(=O)O	12	-31	-11	-10	1	8
Cc1ccc(N=C(NOCc2ccc(Cl)cc2Cl)c2nonc2N)c(C)c1	32*	-22	-23	-7	3	21*
CCS(=O)(=O)c1ccc(O)c(NC(=O)NC2CCCCC2)c1	.	-17	11	-12	0	.
FC(F)(F)c1ccccc1CN1CCN(C2CCCCCC2)CC1	23*	-8	-7	-6	1	22*
O=[N+]([O-])c1ccccc1N/N=C/c1c[nH]c2ccccc12	-18	86*	105*	-35	1	-14
SMILES	NPY Y1 blocker	NPY-Y2 PAM-ag	NPY1 pot ag	S1P4 antag	S1P4 agonist	NPY-Y2 antag
O=C(NCc1ccco1)c1cc([N+](=O)[O-])ccc1N1CCCCC1	17	-2	-7	10	1	6
N/C(=N\OC(=O)CCCCCN1C(=O)c2ccccc2C1=O)c1ccccc1	13	-36	-34	-8	-1	7
O=S(=O)(c1cccc2cccnc12)N(CCO)CCO	1	6	36*	-5	0	0
N=C1SCC(=O)N1c1ncc(Cc2cccc(Cl)c2)s1	9	-16	3	20	8	.
CCc1ccc(C(=O)CSc2nc3cc(S(=O)(=O)N4CCOCC4)ccc3n2CC)cc1	3	-1	-17	-2	0	0
CC(C)n1c(O)c(N=NC(=O)Cc2csc(N3CCOCC3)n2)c2ccccc21	-1	-7	-1	-2	0	.
CC1CC(=O)NN=C1c1ccc(N)c([N+](=O)[O-])c1 (configuration not stated)	65*	-18	-69	-16	1	78*
Nc1nc2c(c(=O)[nH]1)C(c1cccc3ccccc13)C1=C(N2)c2ccccc2C1=O (configuration not stated)	-1	13	15	-16	1	.
Cc1ccccc1/C=N/NC(=O)Cn1cnc([N+](=O)[O-])n1	7	11	111*	1	4	1
COc1ccc(C(C(=O)NCC2CCCO2)N(C(=O)CNC(=O)c2cccs2)c2ccccc2C)cc1OC (configuration not stated)	-4	-1	3	-3	-1	.
O=C(c1ccccc1)c1ccc(OCCCCN2CCCCC2)cc1	10	-8	-33	-1	-2	2
CCC(C(=O)Nc1cccc(C(F)(F)F)c1)c1ccccc1 (configuration not stated)	20*	-14	-7	-11	0	7
CC(C)(c1ccccc1)c1ccc(OCC(O)CNC2CCN(Cc3ccccc3)CC2)cc1 (configuration not stated)	21*	-8	-25	-6	0	.
N#Cc1ccc(Cl)cc1NC(=O)COC(=O)[C@H](CCC(N)=O)NC(=O)c1ccc(F)cc1	-1	-4	-8	9	2	0
CCOC(=O)CSc1nc2cc(S(=O)(=O)Nc3ccccc3OC)ccc2o1	-2	45*	70*	-31	-1	-1
CCSc1nc2ccccc2n1CC(=O)O	8	-12	-11	-4	-1	.
Cc1cc(/C=N/NC(=O)Cn2c3ccccc3c(=O)c3ccccc32)c(C)n1-c1ccccc1	-13	50*	50*	-19	10	3
COc1ccc2oc(C(=O)OC/C(O)=C(\C#N)c3nc4ccccc4[nH]3)c(C)c2c1	.	-15	-31	-6	3	.
COC(=O)/C(C#N)=C/c1cc(C)sc1C	.	-10	1	-2	0	.
CCCn1c(=O)c2ccccc2n2c(SCc3cc(=O)oc4ccc5ccccc5c34)nnc12	9	0	-15	-14	1	2
CN(C)CCN(Cc1ccccc1)c1ccnc(N(C)C)c1C#N	8	-7	2	-9	1	4

Source: PubChem (The Scripps Research Institute Molecular Screening Center)
